Measured values gathered from unrelated publications.
Lines come from different studies, so protocols differ.
Target: Mitogen-activated protein kinase 15 (MAPK15, Homo sapiens, UniProt Q8TD08)
Sequence (Q8TD08 1-544, as in one of the studies): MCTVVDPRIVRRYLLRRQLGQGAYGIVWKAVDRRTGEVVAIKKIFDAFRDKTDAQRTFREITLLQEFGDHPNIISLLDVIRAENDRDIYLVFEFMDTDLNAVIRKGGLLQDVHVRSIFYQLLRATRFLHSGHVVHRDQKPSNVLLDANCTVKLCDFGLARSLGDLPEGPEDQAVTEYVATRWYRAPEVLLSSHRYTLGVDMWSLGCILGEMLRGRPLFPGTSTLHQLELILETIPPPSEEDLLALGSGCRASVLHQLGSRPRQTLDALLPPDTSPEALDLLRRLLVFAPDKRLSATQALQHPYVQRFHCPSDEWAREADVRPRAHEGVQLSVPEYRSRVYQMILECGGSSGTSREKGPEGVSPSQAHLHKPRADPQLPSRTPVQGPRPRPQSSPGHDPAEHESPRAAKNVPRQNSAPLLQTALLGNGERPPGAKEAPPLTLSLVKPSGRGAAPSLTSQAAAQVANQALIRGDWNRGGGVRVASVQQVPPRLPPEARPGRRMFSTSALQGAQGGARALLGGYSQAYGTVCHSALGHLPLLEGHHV

O=C(c1ccc(Nc2ncc(Cl)c(-c3ccc(Cl)s3)n2)cc1)N1CCC(N2CCCC2)CC1 — remaining binding (binding, competition with immobilised ligand; 1 µM): 3.8%
O=C(Nc1c[nH]nc1C(=O)NC1CCNCC1)c1cc(F)cc(F)c1 — remaining binding (binding, competition with immobilised ligand; 1 µM): 75%
CNC(=O)[C@@H]1CC[C@@H](n2c(-c3ccc4cnccc4c3)nc3ccc(C(=O)NCc4cccc(C(N)=O)c4)cc32)C1 — remaining binding (binding, competition with immobilised ligand; 1 µM): 95%
O=S(=O)(NC1CCC(c2cc(F)ccc2F)(S(=O)(=O)c2ccc(Cl)cc2)CC1)C(F)(F)F (stereo not shown) — remaining binding (cell-free assay, competition with immobilised ligand; 1 µM): 94%
CCN1CCN(Cc2ccc(C(=O)Nc3ccc(C)c(Oc4ccc5c(c4)CC(=O)N5)c3)cc2C(F)(F)F)CC1 — remaining binding (binding, competition with immobilised ligand; 1 µM): 100%
COc1ncc2cc3ccccc3nc2c1C#N — remaining binding (cell-free assay, competition with immobilised ligand; 5 µM): 91%
O=C(c1ccc(Nc2nccc(-c3cc4ccccc4s3)n2)cc1)N1CCC(N2CCCC2)CC1 — remaining binding (binding, competition with immobilised ligand; 1 µM): 49%
CS(=O)(=O)N1CCCC(NC(=O)[C@H](CCC2CCCCC2)NC(=O)c2ccc(CNC(=O)c3cnc4ccccn34)cc2)C1 (stereo partly shown) — remaining binding (cell-free assay, competition with immobilised ligand; 0.1 µM): 100%
CN(C)c1nccc(-c2cnn3ncccc23)n1 — remaining binding (binding; 1 µM): 51%
Nc1ncc2c(n1)-c1c([nH]c3ccc(C#CC4CC4)cc13)CCCC2 — remaining binding (binding, competition with immobilised ligand; 1 µM): 100%
CC1=C(C#N)C(c2ccc3c(c2)c(NC(=O)c2ccccc2C)nn3C)C(C#N)=C(C)N1 — remaining binding (cell-free assay, competition with immobilised ligand; 1 µM): 89%
CN(C)c1nccc(-c2cnc3ncccn23)n1 — remaining binding (binding; 1 µM): 50%
O=C(NCCCN1CCOCC1)c1ccc(Nc2nccc(-c3cc4ccccc4s3)n2)cc1 — remaining binding (binding, competition with immobilised ligand; 1 µM): 10%
CCS(=O)(=O)c1cc2cc(C[C@](O)(CC(C)(C)c3ccc(F)cc3C(N)=O)C(F)(F)F)[nH]c2cn1 — remaining binding (cell-free assay, competition with immobilised ligand; 1 µM): 100%
COc1ccnn2ncc(-c3ccnc(N(C)C)n3)c12 — remaining binding (binding; 1 µM): 91%
C[C@@H](c1ccc(-n2cnc3c(N)ncnc32)cc1)N1CCc2nn(C)c(Cc3ccccc3)c2C1=O — remaining binding (binding, competition with immobilised ligand; 0.1 µM): 88%
C[C@H]1CCN(c2nccc(-c3cnn4ncccc34)n2)C1 — remaining binding (binding; 1 µM): 74%
O=C(O)c1cc(-c2ccc(C3CCNCC3)cc2)c2ccc(-c3ccc(C(F)(F)F)cc3)cc2c1 — remaining binding (cell-free assay, competition with immobilised ligand; 1 µM): 100%
N[C@H]1CCN(c2nccc(-c3cnn4ncccc34)n2)C1 — remaining binding (binding; 1 µM): 93%
C[C@H](NC(=O)c1cnc2n1[C@](C)(Cc1ccc(C#N)cc1)C(=O)N2c1cc(Cl)c(F)c(Cl)c1)C(=O)NC1(c2ccccn2)CC1 — remaining binding (cell-free assay, competition with immobilised ligand; 1 µM): 100%
Cc1cnn2ncc(-c3ccnc(N(C)C)n3)c2c1 — remaining binding (binding; 1 µM): 83%
COc1ccc2cc(OCC3(C(=O)O)CN(C(=O)c4ccc(F)cc4)C3)ccc2c1 — remaining binding (cell-free assay, competition with immobilised ligand; 1 µM): 74%
